Reference: paper PMC10061538 (ACS Omega, 2023)

Assays:
[1] = target: T1, CYP2A6 (Homo sapiens, UniProt P11509); conditions: 50 μM tranylcypromine pretreatment 1 h, then 100 μM coumarin 1 h
T1 sequence (P11509 1-494): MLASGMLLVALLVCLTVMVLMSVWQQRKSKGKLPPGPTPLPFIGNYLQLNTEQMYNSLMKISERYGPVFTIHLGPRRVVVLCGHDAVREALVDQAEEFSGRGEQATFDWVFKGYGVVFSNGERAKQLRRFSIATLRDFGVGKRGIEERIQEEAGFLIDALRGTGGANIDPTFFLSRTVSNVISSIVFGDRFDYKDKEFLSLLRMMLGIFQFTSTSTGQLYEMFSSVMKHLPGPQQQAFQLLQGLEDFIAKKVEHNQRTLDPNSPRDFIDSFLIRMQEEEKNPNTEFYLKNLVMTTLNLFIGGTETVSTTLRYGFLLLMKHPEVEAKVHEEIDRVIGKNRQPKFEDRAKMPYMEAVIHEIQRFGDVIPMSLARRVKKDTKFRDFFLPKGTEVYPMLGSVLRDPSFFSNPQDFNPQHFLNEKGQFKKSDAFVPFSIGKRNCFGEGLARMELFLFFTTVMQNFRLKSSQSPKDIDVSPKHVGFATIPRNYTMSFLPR

[2] = test system: CYP2A6-transduced BEAS-2B cells; assay: Cell viability by LDH release; format: cell-based; conditions: flavoring agent at 500 μM, 2 h total exposure, 50 μM coumarin, Figure S4
Summary of the method: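 CYP2A6-transduced BEAS-2B cells were grown to confluence in KGM and switched to KBM. They were exposed to flavoring agent at 500 μM for 1 h, then coumarin was added to 50 μM, for 2 h total, in triplicate wells. Medium was incubated 30 min with tetrazolium substrate and read at 490 nm absorbance. Maximal LDH was set by lysis buffer.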

[3] = target: T1, CYP2A6; assay: Cellular CYP2A6 inhibition screening; format: cell-based; conditions: for inhibition of cellular CYP2A6: flavoring agent at 500 μM

inhibition of cellular CYP2A6 [3] | SMILES | fluorescence (7-hydroxycoumarin formation) in CYP2A6-transduced cells [1] | mean percent of maximal LDH [2] | IC50 [3]
 | Cl.N[C@@H]1C[C@H]1c1ccccc1 (relative stereo) [tranylcypromine, trans-2-Phenylcyclopropylamine hydrochloride] | strongly reduced |  | 
 | O=Cc1ccccc1 [benzaldehyde] |  | 8.9% | 7.6 µM
 | O=C/C=C/c1ccccc1 [cinnamaldehyde, trans-cinnamaldehyde] |  | 6.6% | 7.4 µM
negligible inhibition | CC(=O)OCCC(C)C [isoamyl acetate] |  |  | > 500 µM
near-maximal inhibition | COc1cc(C=O)ccc1O [vanillin] |  |  | 200 µM
